Test results taken from EPA's CvTdb concentration-time database.

Key:
[1] = test system: Rat; assay: concentration in plasma after dosing; conditions: 2 h; dosed: Pyridine; 5 mg/kg; oral; Male; F344
[2] = test system: Rat; assay: concentration in plasma after dosing; conditions: dosed: Pyridine, 5 mg/kg, iv, Male, F344
[3] = test system: Rat; assay: concentration in plasma after dosing; conditions: dosed: Pyridine, 5 mg/kg, iv, Male, F344; remark: listed apart in the source
[4] = test system: Rat; assay: concentration in plasma after dosing; conditions: dosed: 2-Hydroxy-4-methoxybenzophenone, 100 mg/kg, oral, Male, F344
[5] = test system: Mouse; assay: concentration in plasma after dosing; conditions: 10 min; dosed: 2-Hydroxy-4-methoxybenzophenone; 250 mg/kg; oral; Female; B6C3F1
[6] = test system: Rat; assay: concentration in plasma after dosing; conditions: dosed: 2-Hydroxy-4-methoxybenzophenone, 250 mg/kg, oral, Male, F344
[7] = test system: Mouse; assay: concentration in plasma after dosing; conditions: 2 h; dosed: 2-Hydroxy-4-methoxybenzophenone; 250 mg/kg; oral; Male; B6C3F1
[8] = test system: Rat; assay: concentration in brain after dosing; conditions: 3 h; dosed: alpha-Thujone; 25 mg/kg; oral; Female; Harlan Sprague Dawley
[9] = test system: Rat; assay: concentration in brain after dosing; conditions: 1.5 h; dosed: alpha-Thujone; 25 mg/kg; oral; Male; Harlan Sprague Dawley
[10] = test system: Rat; assay: concentration in brain after dosing; conditions: 0.5 h; dosed: alpha-Thujone; 50 mg/kg; oral; Female; Harlan Sprague Dawley
[11] = test system: Rat; assay: concentration in brain after dosing; conditions: 10 min; dosed: alpha-Thujone; 25 mg/kg; oral; Male; Harlan Sprague Dawley
[12] = test system: Rat; assay: concentration in brain after dosing; conditions: 1.5 h; dosed: alpha-Thujone; 25 mg/kg; oral; Male; Harlan Sprague Dawley; remark: listed apart in the source
[13] = test system: Rat; assay: concentration in brain after dosing; conditions: 1.5 h; dosed: alpha-Thujone; 50 mg/kg; oral; Female; Harlan Sprague Dawley
[14] = test system: Rat; assay: concentration in brain after dosing; conditions: 3 h; dosed: alpha-Thujone; 50 mg/kg; oral; Female; Harlan Sprague Dawley
[15] = test system: Rat; assay: concentration in brain after dosing; conditions: 5 min; dosed: alpha-Thujone; 25 mg/kg; oral; Male; Harlan Sprague Dawley
[16] = test system: Rat; assay: concentration in plasma after dosing; conditions: 1.5 h; dosed: alpha-Thujone; 50 mg/kg; oral; Female; Harlan Sprague Dawley
[17] = test system: Rat; assay: concentration in plasma after dosing; conditions: 3 h; dosed: alpha-Thujone; 25 mg/kg; oral; Male; Harlan Sprague Dawley
[18] = test system: Rat; assay: concentration in liver after dosing; conditions: 3 h; dosed: Perfluorohexane-1-sulphonic acid – potassium salt; 16 mg/kg; oral; Female; Harlan Sprague Dawley
[19] = test system: Rat; assay: concentration in liver after dosing; conditions: 12 h; dosed: Perfluorohexane-1-sulphonic acid – potassium salt; 16 mg/kg; oral; Female; Harlan Sprague Dawley
[20] = test system: Rat; assay: concentration in liver after dosing; conditions: 12 h; dosed: Perfluorohexane-1-sulphonic acid – potassium salt; 16 mg/kg; oral; Female; Harlan Sprague Dawley; remark: listed apart in the source
[21] = test system: Rat; assay: concentration in liver after dosing; conditions: 24 h; dosed: Perfluorohexane-1-sulphonic acid – potassium salt; 16 mg/kg; oral; Female; Harlan Sprague Dawley
[22] = test system: Rat; assay: concentration in brain after dosing; conditions: 192 h; dosed: Perfluorohexane-1-sulphonic acid – potassium salt; 16 mg/kg; oral; Female; F344
[23] = test system: Rat; assay: concentration in kidney after dosing; conditions: 24 h; dosed: Perfluorohexane-1-sulphonic acid – potassium salt; 16 mg/kg; oral; Female; F344
[24] = test system: Rat; assay: concentration in kidney after dosing; conditions: 3 h; dosed: Perfluorohexane-1-sulphonic acid – potassium salt; 16 mg/kg; oral; Female; Harlan Sprague Dawley
[25] = test system: Hamster; assay: concentration in plasma after dosing; conditions: dosed: 2,4-Dichlorophenoxyacetic acid, Male, Syrian Golden
Method in brief: (§1)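 A PubMed search, classifier screening and manual review identified published in vivo toxicokinetic studies, which together with two structured collections supplied concentration-versus-time and amount-versus-time points. Points were mostly digitised from plot screenshots with WebPlotDigitizer, otherwise copied from tables. Dose, route, subject details and medium were hand-curated from each paper, and sampling and analytical methods are those of the sources, often unreported.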

[26] = test system: Hamster; assay: concentration in plasma after dosing; conditions: dosed: 2,4-Dichlorophenoxyacetic acid, 8.0 mg/kg, iv, Male, Syrian Golden
Method in brief: as §1

[27] = test system: Rat; assay: concentration in plasma after dosing; conditions: dosed: Methyleugenol, 37 mg/kg, iv, Male, F344
[28] = test system: Rat; assay: concentration in plasma after dosing; conditions: dosed: Methyleugenol, 37 mg/kg, oral, Female, F344/N
[29] = test system: Rat; assay: concentration in plasma after dosing; conditions: 0.25 h; dosed: Primidone; 80 mg/kg; oral; Female; Harlan Sprague-Dawley
[30] = test system: Rat; assay: concentration in plasma after dosing; conditions: 1.5 h; dosed: Primidone; 30 mg/kg; oral; Female; F344
[31] = test system: Rat; assay: concentration in plasma after dosing; conditions: 9 h; dosed: Primidone; 130 mg/kg; oral; Male; F344

c1ccncc1 [Pyridine]
Conditions | concentration in plasma [ng/mL]
[1] | 2730

concentration in plasma [ng/mL]
Conditions | 0.25 h | 0.5 h | 6 h | 8 h
[2] | 3670 | – | 1390 | –
[3] | – | 2590 | – | 881

O=C(c1ccccc1)c1ccc(O)cc1O [2,4-Dihydroxybenzophenone]
concentration in plasma [ng/mL]
Conditions | [4] | [6]
0.25 h | 61.2 | 33
4 h | 48.4 | 90.4

Conditions | concentration in plasma [ng/mL]
[5] | 2990
[7] | 338

CC(C)[C@]12CC(=O)[C@H](C)[C@H]1C2 [alpha-Thujone]
Conditions | concentration in brain [ng/g] | concentration in plasma [ng/mL]
[8] | 919 | –
[9] | 525 | –
[10] | 8580 | –
[11] | 3920 | –
[12] | 388 | –
[13] | 1020 | –
[14] | 858 | –
[15] | 360 | –
[16] | – | 323
[17] | – | 113

O=S(=O)([O-])C(F)(F)C(F)(F)C(F)(F)C(F)(F)C(F)(F)C(F)(F)F.[K+] [Perfluorohexane-1-sulphonic acid – potassium salt]
Conditions | concentration in brain [ng/g] | concentration in kidney [ng/g] | concentration in liver [ng/g]
[18] | – | – | 54100
[19] | – | – | 39800
[20] | – | – | 29700
[21] | – | – | 25700
[22] | 929 | – | –
[23] | – | 43700 | –
[24] | – | 31500 | –

O=C(O)COc1ccc(Cl)cc1Cl [2,4-Dichlorophenoxyacetic acid]
concentration in plasma [ng/mL], [25]
Conditions | 2.0 mg/kg | 8.0 mg/kg | 40 mg/kg
0.25 h, iv | – | 21300 | –
0.25 h, oral | 7560 | 16500 | 68500
0.5 h, oral | – | 3990 | 84200
1 h, iv | – | 1050 | –
1 h, oral | – | 5860 | 19100
1.5 h, iv | – | 915 | –
1.5 h, oral | – | 1080 | 29600
2 h, iv | – | 186 | –
2 h, oral | – | 1120 | 25400
2.5 h, oral | 1930 | – | –
2.5 min, iv | – | 127000 | –
2.5 min, oral | 217 | – | –
4 h, oral | – | 820 | 2830
5 min, iv | – | 77100 | –
5 min, oral | 453 | 19500 | 81600
6 h, oral | – | 1350 | 2700
10 min, iv | – | 42400 | –
10 min, oral | 2080 | – | –
20 min, iv | – | 20700 | –
40 min, iv | – | 3980 | –

[26]
Conditions | concentration in plasma [ng/mL]
0.5 h | 10700
1 h | 1700
10 min | 30200

C=CCc1ccc(OC)c(OC)c1 [Methyleugenol]
concentration in plasma [ng/mL]
Conditions | 0.25 h | 1.5 h | 4 h | 5 min
[27] | 8180 | 878 | – | –
[28] | – | – | 9.95 | 173

CCC1(c2ccccc2)C(=O)NCNC1=O [Primidone]
Conditions | concentration in plasma [ng/mL]
[29] | 12500
[30] | 20600
[31] | 10400
